Assay results pooled from the literature.
Compare with care: the assays were run in different laboratories.
Cell line: HT-29

COc1c(C)c(OS(=O)(=O)c2ccc3ccccc3c2)c(C)c(OS(=O)(=O)c2ccc3ccccc3c2)c1C(=O)/C=C/c1ccccc1
IC50 (cell growth or viability; SRB; 72 h): > 50 µM

O=C(O)/C=C/c1ccc(O)c(O)c1
IC50 (cell growth or viability; MTT): 4.3 µM

COc1cc(Nc2nccc(-c3cnn4nc(OC)ccc34)n2)cc(C(F)(F)F)c1
IC50 (cell growth or viability; ATP luminescence): 0.33 µM

CCN(CC)CCNC(=O)c1c(C)[nH]c(/C=C2\C(=O)Nc3ccc(F)cc32)c1C
IC50 (cell growth or viability): 10.1 µM

CCC[C@H](Nc1nc(-c2ccc(NC(=O)NCC)c(OC)c2)ncc1C)c1cccnc1
IC50 (cell growth or viability; fluorescence; 72 h): 0.0393 µM

O=C(O)/C=C/c1ccc(O)cc1
IC50 (cell growth or viability; MTT): > 50 µM

CN1C(=O)/C(=N\NC(=O)c2cc3ccccc3[nH]2)c2cc(F)ccc21
IC50 (cell growth or viability): 8.92 µM

C#C[C@@]1(O)[C@@H](CO)O[C@@H](n2ccc(N)nc2=O)[C@@H]1O
IC50 (cell growth or viability; SRB; 72 h): 0.0094 µM

CN1C(=O)/C(=N\NC(=O)c2cc3ccccc3[nH]2)c2cc(Br)ccc21
IC50 (cell growth or viability): 3.68 µM

O=c1[nH]c(=O)n([C@H]2C[C@H](O)[C@@H](CO)O2)cc1F
IC50 (cell growth or viability; SRB; 72 h): 0.056 µM

O=c1cc(CO)occ1[O-].[Cl-].[W+4].c1cc[cH-]c1.c1cc[cH-]c1
IC50 (cell growth or viability; MTT): 200 µM

CC(=O)O[C@H]1C(=O)[C@@]2(C)[C@H]([C@H](OC(=O)c3ccccc3)[C@]3(O)C[C@H](OC(=O)[C@H](O)[C@@H](NC(=O)c4ccccc4)c4ccccc4)C(C)=C1C3(C)C)[C@]1(OC(C)=O)CO[C@@H]1C[C@@H]2O
IC50 (cell growth or viability): 0.0006 µM

COc1cccc(C(=O)O[C@@H]2CN3Cc4c(cc5c(c4OC)OCO5)[C@@]24C=C[C@H](OC)C[C@@H]34)c1
IC50 (cell growth or viability; WST-1): > 10 µM

CC(=O)c1cccc(N=Nc2c(C(=O)O)cc(O)c(O)c2O)c1
IC50 (cell growth or viability; MTT): 10.2 µM

Cc1nc(Nc2ncc(C(=O)Nc3c(C)cccc3Cl)s2)cc(N2CCN(CCO)CC2)n1
IC50 (IL-8 release; 24 h): > 2.05 µM

COc1c2c(cc3c1OCO3)[C@]13C=C[C@H](OC)C[C@H]1N(C2)C[C@H]3OC(=O)c1cccc(C)c1
IC50 (cell growth or viability; WST-1): > 10 µM

O=C1Nc2ccccc2/C1=N/NC(=O)c1cc2ccccc2[nH]1
IC50 (cell growth or viability): 19.7 µM

CC(=O)c1ccc(N=Nc2c(C(=O)O)cc(O)c(O)c2O)cc1
IC50 (cell growth or viability; MTT): 14.6 µM

CC[C@H](C)C(=O)O[C@H]1C[C@@H](C)C=C2C=C[C@H](C)[C@H](CC[C@@H]3C[C@@H](O)CC(=O)O3)[C@H]21
IC50 (cell growth or viability; SRB; 72 h): 7.26 µg/mL

C#Cc1cc(Nc2nccc(Oc3ccc(NC(=O)Nc4cc(C(C)(C)C)nn4-c4ccc(C)cc4)c4ccccc34)n2)cc(C(=O)NCCOCCOCCOC)c1
IC50 (IL-8 release; 24 h): 0.0018 µM

COc1ccc(C(=O)O[C@@H]2CN3Cc4c(cc5c(c4OC)OCO5)[C@@]24C=C[C@H](OC)C[C@@H]34)cc1
IC50 (cell growth or viability; WST-1): > 10 µM

CC[C@H](C)C(=O)O[C@H]1CCC=C2C=C[C@H](C)[C@H](CC[C@@H]3C[C@@H](O)CC(=O)O3)[C@H]21
IC50 (cell growth or viability; SRB; 72 h): 0.07 µg/mL

NCCC(=O)Nc1ccc(-n2nc(C(F)(F)F)cc2-c2ccc3c(c2)oc2ccccc23)cc1
IC50 (cell growth or viability; MTT; 24 h): 7.2 µg/mL

O=C1Nc2ccc(Cl)cc2/C1=N/NC(=O)c1cc2ccccc2[nH]1
IC50 (cell growth or viability): > 30 µM

F[B-](F)(F)F.[Fe+3].c1cc[cH-]c1.c1cc[cH-]c1
IC50 (cell growth or viability; MTT): 180 µM

COc1ccc2c(c1)/C(=N/NC(=O)c1cc3ccccc3[nH]1)C(=O)N2C
IC50 (cell growth or viability): 5.73 µM

NCC(=O)Nc1ccc(-n2nc(C(F)(F)F)cc2-c2ccc3c(ccc4ccccc43)c2)cc1
IC50 (cell growth or viability; MTT; 24 h): 3.6 µg/mL

c1csc([I+]c2cccs2)c1
IC50 (cell growth or viability; trypan blue; 48 h): ~2.5 µM
